Results collected from several papers.
Compare with care: the assays were run in different laboratories. In brackets after ≈: the same amount, converted by molar mass.
Organism: Enterococcus faecalis
Observed: microbial growth

| Compound | assay | system | conditions | MIC |
| --- | --- | --- | --- | --- |
| CCCCCCCCCCCCCCCC(=O)NS(=O)(=O)OC1CCNCC1 | broth dilution | ATCC33186 | – | 12.5 µg/mL (≈ 29.9 µM) |
| CCCCCCCCCCCCCCCC(=O)C(F)(F)P(=O)(O)O | – | ATCC33186 | – | 100 µg/mL (≈ 270 µM) |
| Cc1cc(Cl)ccc1-c1ccc(/C=C2\SC(=S)N(CC(=O)O)C2=O)o1 | broth dilution | VRE | drug-resistant strain | 1 to 8 µg/mL (≈ 2.54 to 20.3 µM) |
| C=C(NC(=O)C(=C)NC(=O)c1csc(C2=N[C@@H]3c4csc(n4)[C@H]4NC(=O)c5csc(n5)[C@H]([C@](C)(O)[C@@H](C)O)NC(=O)[C@H]5CSC(=N5)/C(=C/C)NC(=O)[C@H]([C@@H](C)O)NC(=O)c5csc(n5)[C@]3(CC2)NC(=O)[C@H](C)NC(=O)C(=C)NC(=O)[C@H](C)NC(=O)[C@H]([C@@H](C)CC)N[C@@H]2C=Cc3c([C@H](C)O)cc(nc3[C@H]2O)C(=O)O[C@@H]4C)n1)C(N)=O | – | – | – | 0.12 µg/mL (≈ 0.0721 µM) |
| COc1ccc2cc1Oc1cc(ccc1OC)CCC(N[C@@H]1CCCc3ccccc31)CCCC2 (stereo partly shown) | broth dilution | ATCC33186 | – | > 100 µg/mL |
| CN[C@@H]1[C@H](O)[C@H](NC)[C@H]2O[C@@]3(O)C(=O)C[C@@H](C)O[C@H]3O[C@@H]2[C@H]1O | broth dilution | ATCC33186 | – | 50 µg/mL (≈ 150 µM) |
| CCCCCCCCCCCC(=O)CP(=O)(O)O | – | ATCC33186 | – | 25 µg/mL (≈ 89.8 µM) |
| CCCCCCCCCCCCCCCC(=O)NS(=O)(=O)OC | broth dilution | ATCC33186 | – | 50 µg/mL (≈ 143 µM) |
| CCCCCCCCCCCC(=O)C(F)(F)P(=O)(O)O | – | ATCC33186 | – | 100 µg/mL (≈ 318 µM) |
| CCCCCCCCCCCCCCCC(=O)NS(=O)(=O)Oc1cccc(Cl)c1 | broth dilution | ATCC33186 | – | 1.6 µg/mL (≈ 3.59 µM) |
